Measured values as given in ChEMBL document CHEMBL1142942, “Polybrominated diphenyl ethers from the Indonesian sponge Lamellodysidea herbacea” (J Nat Prod, 2007).
Converted amounts (≈) assume the structure as drawn.

Key:
Bacillus subtilis [1] = test: Antibacterial activity against Bacillus subtilis at 0.1ug/disk after 24 hrs by agar-plate diffusion assay; assay type: functional; conditions: read-out: IZ
Procedure, shortened: (§1)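 Paper disks loaded with compound (acetone solution), 0.1 to 10 µg/disk, placed on agar plates inoculated with B. subtilis. Incubated 37 °C for 24 h, then read for zones of inhibition. All materials sterilized at 121 °C for 20 min before and after testing.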

Bacillus subtilis [2] = test: Antibacterial activity against Bacillus subtilis at 1 ug/disk after 24 hrs by agar-plate diffusion assay; assay type: functional; conditions: read-out: IZ; procedure, shortened: as §1
Bacillus subtilis [3] = test: Antibacterial activity against Bacillus subtilis at 5 ug/disk after 24 hrs by agar-plate diffusion assay; assay type: functional; conditions: read-out: IZ; procedure, shortened: as §1
Bacillus subtilis [4] = test: Antibacterial activity against Bacillus subtilis at 10 ug/disk after 24 hrs by agar-plate diffusion assay; assay type: functional; conditions: read-out: IZ; procedure, shortened: as §1
[5] = Cytotoxicity against rat NBT-T2 cells by MTT method; assay type: cell-based
Procedure, shortened: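 Rat bladder epithelial NBT-T2 cells exposed to compound. Viability read by MTT, and IC50 values derived from it.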

Structure (SMILES)	zone of inhibition at 0.1 µg/disc (Bacillus subtilis [1]) [mm]	zone of inhibition at 1 µg/disc (Bacillus subtilis [2]) [mm]	zone of inhibition at 5 µg/disc (Bacillus subtilis [3]) [mm]	zone of inhibition at 10 µg/disc (Bacillus subtilis [4]) [mm]	IC50 [5] [µg/mL]
Oc1cc(Br)ccc1Oc1cc(Br)cc(Br)c1O	0	0	7	13	8.5 (≈ 19.4 µM)
COc1cc(Br)cc(Br)c1Oc1cc(Br)cc(Br)c1OC	0	0	0	0	
COc1c(Br)c(Br)cc(Br)c1Oc1cc(Br)cc(Br)c1O	6	9	9	9	
Oc1ccccc1Oc1c(O)cc(Br)cc1Br	6	8	10	14	> 15
Oc1cc(Br)c(Br)c(Br)c1Oc1cc(Br)cc(Br)c1O	7	10	13	16	> 15
COc1c(Br)c(Br)c(Br)c(Br)c1Oc1cc(Br)cc(Br)c1O	0	0	0	0	
COc1c(Br)cc(Br)cc1Oc1c(O)cc(Br)c(Br)c1Br	6	9	10	10	2.8 (≈ 4.58 µM)
COc1c(Br)cc(Br)cc1Oc1c(Br)c(Br)c(Br)c(Br)c1OC	0	0	0	0	
Oc1ccc(Br)cc1Oc1c(O)c(Br)cc(Br)c1Br	7	8	16	17	> 15
Oc1c(Br)cccc1Oc1cc(Br)c(Br)c(Br)c1O	0	0	8	13	> 15
COc1ccc(Br)cc1Oc1c(Br)c(Br)cc(Br)c1OC	0	0	0	0	
COc1c(Br)cc(Br)cc1Oc1c(Br)ccc(Br)c1OC	0	0	0	0	
COc1c(Br)cc(Br)cc1Oc1c(O)c(Br)c(Br)c(Br)c1Br	0	10	10	13	> 15
COc1c(Br)cc(Br)cc1Oc1c(Br)cc(Br)c(Br)c1OC	0	0	0	0	
COc1cc(Br)c(Br)c(Br)c1Oc1cc(Br)cc(Br)c1OC	0	0	0	0	
Oc1c(Br)cc(Br)cc1Oc1c(Br)ccc(Br)c1O	7	13	20	20	> 15
Oc1ccc(Br)cc1Oc1c(O)ccc(Br)c1Br	7	13	16	18	> 15
COc1ccc(Br)cc1Oc1c(OC)ccc(Br)c1Br	0	0	0	0	
Oc1ccc(Br)cc1Oc1cc(Br)cc(Br)c1O	6	6	8	11	> 15
Oc1c(Br)cc(Br)cc1Oc1c(O)c(Br)c(Br)c(Br)c1Br	6	7	12	12	> 15
COc1c(Br)cc(Br)c(Br)c1Oc1cc(Br)cc(Br)c1O	6	7	10	13	
COc1c(Br)cc(Br)cc1Oc1c(Br)cc(Br)c(Br)c1O	6	11	14	14	
Oc1cc(Br)cc(Br)c1Oc1cc(Br)cc(Br)c1O	0	0	16	18	> 15
COc1c(Br)cc(Br)cc1Oc1ccc(Br)cc1Br	0	0	0	0	
COc1cc(Br)c(Br)c(Br)c1Oc1cc(Br)cc(Br)c1O	0	0	0	0	
Oc1c(Br)cc(Br)cc1Oc1c(Br)cc(Br)c(Br)c1O	0	7	8	10	> 15
Brc1cc(Br)c2c(c1)Oc1c(Br)c(Br)c(Br)c(Br)c1O2	7	12	13	14	> 15
